The text below walks through data of the RNAGym collection of RNA variant scans (doi:10.1101/gad.245936.114).

The chains are these.
B1: tRNA (parent)
chain: CUCUCGGUAGCCAAGUUGGUUUAAGGCGCAAGACUUUAAUUUAUCACUACGAAAUCUUGAGAUCGGGCGUUCGACUCGCCCCCGGGAGAUUUUUUCCUCGAGCAA

This sample holds only a part of the variants without activity.

Variants of B1 are the subject of this data set. The experiment in a line: nonsense suppression (GFP-seq) (ratio to wild type); higher = more function; SUP4oc tRNA, yeast GFP reporter sort-seq. The procedure, abridged:
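Sorted GFP/RFP bins of yeast were each Illumina-sequenced with a phred ≥30 cutoff; the cells held a genome-integrated ochre-suppressor tRNA variant from a library with ~3% random mutations, a galactose-driven GFP ochre reporter, and RFP. Culture was in raffinose/galactose medium containing 80 mg/L adenine. Nonsense suppression, termed GFPSEQ, is the median GFP/RFP of the bins weighted by each variant's estimated cell share per bin, relative to the unmutated parent tRNA, for variants reaching ≥100 reads and ≥30 cells.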
Turning to C27U G32C, the nonsense suppression is at most 0.026.
For the variant A24C U63C, the nonsense suppression worked out at 0.205.
In the case of A24C U63G it was 0.133; in that of A24C U63A, 0.636.
In the case of A24C C64G it was at most 0.026.
In the case of G26U U71C it was at most 0.026.
Turning to G28C C34U, the nonsense suppression was at most 0.026.
In the case of A24G C68A C82G G84U, the nonsense suppression is at most 0.026.
In the case of G28A A54C C68U it was 0.18.
The result for G26C U57A A89C reads at most 0.026; that for G28C U76C, 0.799.
The result for A24C A60C reads 0.0269; that for A24C A60U, 1.07.
For A24C A60G, the nonsense suppression was 0.258.
In the case of G25C C34A A87G it was at most 0.026; in that of A24C C29U, 0.751; in that of G28A C29U, 1.15.
As for G28A C34G G59A, the nonsense suppression was at most 0.026.
In the case of G28A G84A G86C it was at most 0.026; in that of C27A A62C, 0.349.
In the case of C29A G73A it was at most 0.026; in that of C29A A60G, 0.0331.
The result for A24C G67C G84U reads at most 0.026.
As for G26C C29G, the nonsense suppression was 0.0685.
For the variant C27G C68G G84A, the nonsense suppression was at most 0.026.
As to A24C G25U, the nonsense suppression was at most 0.026.
The result for A24U U35G A89G reads at most 0.026; that for A24C G28C, 0.201; that for A24C G28A, 0.952.
As for C27G C81G, the nonsense suppression was at most 0.026.
The result for A24C A30U A54C U58G C75A reads 0.783; that for G26C A60C, 0.027.
For the variant A24C A54G, the nonsense suppression turned out to be 0.0609.
As to A24C A54C, the nonsense suppression was 0.198.
Regarding G28A G61A, the nonsense suppression is 0.8.
In the case of A24C G78A, the nonsense suppression is 0.112.
In the case of A24C G78U it was 0.0343; in that of A24C A74C, 0.0915; in that of A24G U63G C80A G85C, at most 0.026.
On to G26U G28U, for which the nonsense suppression was at most 0.026.
With A24G C79U, the nonsense suppression was found to be 0.0352.
The result for A24G A87G reads 0.0583; that for G25C A89U, at most 0.026; that for C27U A62U, 0.0346.
The result for C27U A62G reads at most 0.026.
In the case of A24C C81U it was 0.2.
Consider A24G U70G, for which the nonsense suppression was at most 0.026.
In the case of C29A A54U C56U G66C it was at most 0.026.
As for C27U A74C, the nonsense suppression is 0.0355.
In the case of G28C G78C it was at most 0.026; in that of G28C G78A, 0.0288.
The result for G26C C81U reads at most 0.026; that for G28U A30C A33G A54G U76C C79A, at most 0.026; that for G25U G61U C68U, at most 0.026.
The result for G28U A33C U63A U71G reads at most 0.026; that for A24G U55C, 0.0553; that for G26U A33G G78C G84A, at most 0.026.
For the variant G25A G26U C56G, the nonsense suppression came out at 0.0585.
As to C27A A87U, the nonsense suppression was at most 0.026.
In the case of G28U U76A it was at most 0.026.
For A24C C83U, the nonsense suppression stood at 0.383.
In the case of A24U U55C it was 0.104; in that of A24U C75U C81U, at most 0.026.
Consider G25U G61A C82G G88U, for which the nonsense suppression was at most 0.026.
For the variant C27G U71G, the nonsense suppression was at most 0.026.
Take A24C U57A: the nonsense suppression amounted to 0.0454.
Turning to G28A A33U, the nonsense suppression stood at 0.0279.
Regarding G28A A33G, the nonsense suppression was found to be 0.161.
In the case of A23U U63A it was 0.207; in that of G25C A30G A33U, at most 0.026; in that of G28A C75G, 1.02.
For the variant C27A C34G A60U C77U, the nonsense suppression was at most 0.026.
In the case of G28C U55C it was 0.183.
In the case of G28C U55G it was at most 0.026.
The result for C29A reads 0.113.
For the variant A24U A30U, the nonsense suppression was found to be 0.0403.
With A24U A30G, the nonsense suppression turned out to be 0.148.
In the case of G26C C29U G67U it was at most 0.026; in that of G25C C27G, at most 0.026; in that of G25C G28C A62U, at most 0.026.
In the case of G25U G73U it was at most 0.026; in that of G26C G61A, at most 0.026; in that of A24U C29U, 0.233.
The result for G28A U35G G65U G73A C80U reads at most 0.026; that for G28C G85U, 0.208; that for G25U U58G C68G, at most 0.026.
A24C C79U: the nonsense suppression stood at 0.209.
The result for A24U A31G reads 0.229; that for C27G G32U C75A C81G G88C, at most 0.026; that for A24C A60U U63A, 0.112.
Regarding C27U U58A G59A, the nonsense suppression is at most 0.026.
As to A24G G61A U76C, the nonsense suppression came to 0.0509.
For the variant G25U G61A G67U, the nonsense suppression is at most 0.026.
In the case of G25A G26C, the nonsense suppression is at most 0.026.
In the case of G25C C77U C80G it was at most 0.026; in that of G25C A60G, 0.0619; in that of G26U G65C U71A G78U, at most 0.026.
The result for G28A A60G reads 1.07; that for G28C C64U, 0.0765.
The result for C27A G61U G86U reads at most 0.026; that for A24G A31U C34U A74G, at most 0.026; that for G28A U63A C68G U70A G85C, at most 0.026.
G28C A60C: the nonsense suppression came to 0.235.
In the case of C27U C75A it was 0.641.
In the case of G28C A33U C82U A89U it was at most 0.026; in that of C27G U57C G86C, at most 0.026.
Regarding A24U U76C, the nonsense suppression came out at 0.131.
On to C27G G66U, for which the nonsense suppression is at most 0.026.
As for A24C U58G G86U, the nonsense suppression was at most 0.026.
Take C27G U55A A60C: the nonsense suppression was 0.809.
For the variant G28A G66C A87U, the nonsense suppression was at most 0.026.
In the case of A24U A33G it was 0.117; in that of G28C G61C, 0.386; in that of A24U C29A C79U, at most 0.026.
In the case of C27G U57C U58G G66A C68G it was at most 0.026.
The result for A24G U35G reads at most 0.026.
As to A24G A54U, the nonsense suppression came to 0.0262.
Regarding G28U G78U, the nonsense suppression was 0.0435.
On to G28U G78A, for which the nonsense suppression is 0.0292.
Consider C27U U71C C77G, for which the nonsense suppression was at most 0.026.
With A24U G85A A87G, the nonsense suppression was 0.215.
The result for C29A A30C reads at most 0.026; that for G25A G32U U71G, at most 0.026.
The result for C29A G85A reads 0.115; that for C27U U58A, at most 0.026; that for A24U G78U, 0.0565.
In the case of G26C U63G it was at most 0.026.
On to G28U C79U, for which the nonsense suppression is at most 0.026.
A24C C34G C56U: the nonsense suppression is at most 0.026.
With A24C G85U, the nonsense suppression worked out at 0.258.
On to A24U A60G G65U G88C A89G, for which the nonsense suppression is at most 0.026.
In the case of G28C A89G it was 0.0403; in that of A24U A62G, 0.0414.
As for A24U A62U, the nonsense suppression worked out at 0.0332.
In the case of A24U A62C it was at most 0.026; in that of A24U C82U, 0.0571; in that of C27A C29A U71C C79U, at most 0.026.
In the case of G28C G61A U63C it was 0.041; in that of A24U A54U, 0.208.
In the case of G28C U63C it was 0.114; in that of G28C U63A, 0.225.
Consider G28U G61U, for which the nonsense suppression was 0.191.
Consider G28U G61C, for which the nonsense suppression was determined as 0.321.
As for A24C C75G, the nonsense suppression worked out at 1.11.
For A24C C75U, the nonsense suppression worked out at 1.18.
For G28U A62G U63A A74C, the nonsense suppression was at most 0.026.
The result for G26A C29G A30G A33G reads at most 0.026; that for C27G A33U C34G C83G G85A, at most 0.026; that for G26A U71G, at most 0.026.
The result for G28C G73U reads 0.0322; that for A24G C79G G86C, at most 0.026; that for G26C G67A, at most 0.026.
In the case of G26A U70A, the nonsense suppression was at most 0.026.
The result for G28C G67A reads 0.0635; that for C29A G65C U71G, at most 0.026; that for A24U G85C, at most 0.026.
In the case of A24U G85A it was 0.327; in that of A24U G85U, 0.0597; in that of A24G, 0.188.
Take A24U: the nonsense suppression was found to be 0.487.
In the case of A24C it was 1.13.
Take A24C C72G: the nonsense suppression came to 0.0618.
As to A24C C72U, the nonsense suppression is 0.0288.
In the case of C27U U35A U58A G65A G78C, the nonsense suppression was at most 0.026.
In the case of G25A C29A G84C, the nonsense suppression came to 0.027.
In the case of A24C A30U it was 0.11; in that of A24C G25C A62U, at most 0.026.
